Assay results as given in ChEMBL document CHEMBL4311987, “Discovery of novel allosteric site and covalent inhibitors of FBPase with potent hypoglycemic effects” (Eur J Med Chem, 2019).

Tests used:
Homo sapiens [1] = organism: Homo sapiens; assay: Selectivity index, ratio of IC50 for human FBPase C281S mutant expressed in Escherichia coli BL21 (DE3) to IC50 for human FBPase expressed in Escherichia coli BL21 (DE3)
How it was run: (§1)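 IC50 values for each FBPase point mutant and for wild-type human FBPase came from the same malachite-green assay. The index is mutant IC50 divided by wild-type IC50.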

[2] = biological target: Fructose-1,6-bisphosphatase 1 (Homo sapiens, UniProt P09467, C129S); assay: Inhibition of human FBPase C128S mutant expressed in Escherichia coli BL21 (DE3) using FBP as substrate incubated for 5 mins by malachite green dye based spectrophotometry
How it was run: (§2)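 Recombinant human FBPase (wild type or point mutants) was expressed in E. coli BL21 (DE3), purified and stored in 50% glycerol at -20 °C. Reactions ran 5 min at 37 °C, and released phosphate was read by malachite green.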

[3] = biological target: Fructose-1,6-bisphosphatase 1 (Homo sapiens, UniProt P09467, R244A); assay: Inhibition of human FBPase R243A mutant expressed in Escherichia coli BL21 (DE3) using FBP as substrate incubated for 5 mins by malachite green dye based spectrophotometry; how it was run: as §2
[4] = biological target: Fructose-1,6-bisphosphatase 1 (Homo sapiens, UniProt P09467, C282S); assay: Inhibition of human FBPase C281S mutant expressed in Escherichia coli BL21 (DE3) using FBP as substrate incubated for 5 mins by malachite green dye based spectrophotometry; how it was run: as §2
Homo sapiens [5] = organism: Homo sapiens; assay: Selectivity index, ratio of IC50 for human FBPase C38S mutant expressed in Escherichia coli BL21 (DE3) to IC50 for human FBPase expressed in Escherichia coli BL21 (DE3); how it was run: as §1
[6] = biological target: Fructose-1,6-bisphosphatase 1 (Homo sapiens, UniProt P09467, R255A); assay: Inhibition of human FBPase R254A mutant expressed in Escherichia coli BL21 (DE3) using FBP as substrate incubated for 5 mins by malachite green dye based spectrophotometry; how it was run: as §2
[7] = biological target: Fructose-1,6-bisphosphatase 1 (Homo sapiens, UniProt P09467, C184S); assay: Inhibition of human FBPase C183S mutant expressed in Escherichia coli BL21 (DE3) using FBP as substrate incubated for 5 mins by malachite green dye based spectrophotometry; how it was run: as §2
[8] = biological target: T1, Fructose-1,6-bisphosphatase 1 (Homo sapiens, UniProt P09467); assay: Inhibition of human FBPase expressed in Escherichia coli BL21 (DE3) using FBP as substrate incubated for 5 mins by malachite green dye based spectrophotometry
T1 sequence (P09467 whole entry): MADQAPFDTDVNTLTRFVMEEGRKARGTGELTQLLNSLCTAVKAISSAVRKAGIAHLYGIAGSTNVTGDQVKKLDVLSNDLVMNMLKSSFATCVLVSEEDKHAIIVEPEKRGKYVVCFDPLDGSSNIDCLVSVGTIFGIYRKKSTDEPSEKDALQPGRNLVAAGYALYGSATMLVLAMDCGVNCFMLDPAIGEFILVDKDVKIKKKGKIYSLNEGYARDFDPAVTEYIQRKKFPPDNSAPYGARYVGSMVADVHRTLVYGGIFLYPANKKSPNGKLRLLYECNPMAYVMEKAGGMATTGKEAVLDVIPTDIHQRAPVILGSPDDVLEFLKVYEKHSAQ

[9] = biological target: Fructose-1,6-bisphosphatase 1 (Homo sapiens, UniProt P09467, Y259A); assay: Inhibition of human FBPase Y258A mutant expressed in Escherichia coli BL21 (DE3) using FBP as substrate incubated for 5 mins by malachite green dye based spectrophotometry; how it was run: as §2
[10] = biological target: Fructose-1,6-bisphosphatase 1 (Homo sapiens, UniProt P09467, N126A); assay: Inhibition of human FBPase N125A mutant expressed in Escherichia coli BL21 (DE3) using FBP as substrate incubated for 5 mins by malachite green dye based spectrophotometry; how it was run: as §2
Homo sapiens [11] = organism: Homo sapiens; assay: Selectivity index, ratio of IC50 for human FBPase C183S mutant expressed in Escherichia coli BL21 (DE3) to IC50 for human FBPase expressed in Escherichia coli BL21 (DE3); how it was run: as §1
Homo sapiens [12] = organism: Homo sapiens; assay: Selectivity index, ratio of IC50 for human FBPase R254A mutant expressed in Escherichia coli BL21 (DE3) to IC50 for human FBPase expressed in Escherichia coli BL21 (DE3); how it was run: as §1
[13] = biological target: Fructose-1,6-bisphosphatase 1 (Homo sapiens, UniProt P09467, C117S); assay: Inhibition of human FBPase C116S mutant expressed in Escherichia coli BL21 (DE3) using FBP as substrate incubated for 5 mins by malachite green dye based spectrophotometry; how it was run: as §2
[14] = biological target: Fructose-1,6-bisphosphatase 1 (Homo sapiens, UniProt P09467, C180S); assay: Inhibition of human FBPase C179S mutant expressed in Escherichia coli BL21 (DE3) using FBP as substrate incubated for 5 mins by malachite green dye based spectrophotometry; how it was run: as §2
Homo sapiens [15] = organism: Homo sapiens; assay: Selectivity index, ratio of IC50 for human FBPase C179S mutant expressed in Escherichia coli BL21 (DE3) to IC50 for human FBPase expressed in Escherichia coli BL21 (DE3); how it was run: as §1
[16] = biological target: Fructose-1,6-bisphosphatase 1 (Homo sapiens, UniProt P09467, C39S); assay: Inhibition of human FBPase C38S mutant expressed in Escherichia coli BL21 (DE3) using FBP as substrate incubated for 5 mins by malachite green dye based spectrophotometry; how it was run: as §2
[17] = biological target: Fructose-1,6-bisphosphatase 1 (Homo sapiens, UniProt P09467, C93S); assay: Inhibition of human FBPase C92S mutant expressed in Escherichia coli BL21 (DE3) using FBP as substrate incubated for 5 mins by malachite green dye based spectrophotometry; how it was run: as §2
[18] = biological target: Fructose-1,6-bisphosphatase 1 (Homo sapiens, UniProt P09467, S125A); assay: Inhibition of human FBPase S124A mutant expressed in Escherichia coli BL21 (DE3) using FBP as substrate incubated for 5 mins by malachite green dye based spectrophotometry; how it was run: as §2
Homo sapiens [19] = organism: Homo sapiens; assay: Selectivity index, ratio of IC50 for human FBPase N125A mutant expressed in Escherichia coli BL21 (DE3) to IC50 for human FBPase expressed in Escherichia coli BL21 (DE3); how it was run: as §1
Homo sapiens [20] = organism: Homo sapiens; assay: Selectivity index, ratio of IC50 for human FBPase R243A mutant expressed in Escherichia coli BL21 (DE3) to IC50 for human FBPase expressed in Escherichia coli BL21 (DE3); how it was run: as §1
Homo sapiens [21] = organism: Homo sapiens; assay: Selectivity index, ratio of IC50 for human FBPase Y258A mutant expressed in Escherichia coli BL21 (DE3) to IC50 for human FBPase expressed in Escherichia coli BL21 (DE3); how it was run: as §1
Homo sapiens [22] = organism: Homo sapiens; assay: Selectivity index, ratio of IC50 for human FBPase C116S mutant expressed in Escherichia coli BL21 (DE3) to IC50 for human FBPase expressed in Escherichia coli BL21 (DE3); how it was run: as §1
Homo sapiens [23] = organism: Homo sapiens; assay: Selectivity index, ratio of IC50 for human FBPase C92S mutant expressed in Escherichia coli BL21 (DE3) to IC50 for human FBPase expressed in Escherichia coli BL21 (DE3); how it was run: as §1
Homo sapiens [24] = organism: Homo sapiens; assay: Selectivity index, ratio of IC50 for human FBPase S124A mutant expressed in Escherichia coli BL21 (DE3) to IC50 for human FBPase expressed in Escherichia coli BL21 (DE3); how it was run: as §1

Fructose-1,6-bisphosphatase 1 (Homo sapiens, UniProt P09467, R244A), sequence (P09467 2-338 R244A limits assumed): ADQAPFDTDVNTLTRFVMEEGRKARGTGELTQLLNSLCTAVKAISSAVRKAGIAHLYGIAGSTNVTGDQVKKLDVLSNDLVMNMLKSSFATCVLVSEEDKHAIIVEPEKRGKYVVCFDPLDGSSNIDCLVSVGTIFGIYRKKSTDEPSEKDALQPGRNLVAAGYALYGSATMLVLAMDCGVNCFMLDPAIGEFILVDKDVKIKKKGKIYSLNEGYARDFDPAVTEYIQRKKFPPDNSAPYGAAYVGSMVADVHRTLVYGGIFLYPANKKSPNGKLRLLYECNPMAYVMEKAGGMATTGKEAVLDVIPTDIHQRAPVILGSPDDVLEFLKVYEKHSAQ
Fructose-1,6-bisphosphatase 1 (Homo sapiens, UniProt P09467, C184S), sequence (P09467 2-338 C184S limits assumed): as the sequence (P09467 2-338 R244A limits assumed) above, with C183S, A243R counted along it
Fructose-1,6-bisphosphatase 1 (Homo sapiens, UniProt P09467, C93S), sequence (P09467 2-338 C93S limits assumed): as the sequence (P09467 2-338 R244A limits assumed) above, with C92S, A243R counted along it
Fructose-1,6-bisphosphatase 1 (Homo sapiens, UniProt P09467, C39S), sequence (P09467 2-338 C39S limits assumed): as the sequence (P09467 2-338 R244A limits assumed) above, with C38S, A243R counted along it
Fructose-1,6-bisphosphatase 1 (Homo sapiens, UniProt P09467, C180S), sequence (P09467 2-338 C180S limits assumed): as the sequence (P09467 2-338 R244A limits assumed) above, with C179S, A243R counted along it
Fructose-1,6-bisphosphatase 1 (Homo sapiens, UniProt P09467, C282S), sequence (P09467 2-338 C282S limits assumed): as the sequence (P09467 2-338 R244A limits assumed) above, with A243R, C281S counted along it
Fructose-1,6-bisphosphatase 1 (Homo sapiens, UniProt P09467, Y259A), sequence (P09467 2-338 Y259A limits assumed): as the sequence (P09467 2-338 R244A limits assumed) above, with A243R, Y258A counted along it
Fructose-1,6-bisphosphatase 1 (Homo sapiens, UniProt P09467, C129S), sequence (P09467 2-338 C129S limits assumed): as the sequence (P09467 2-338 R244A limits assumed) above, with C128S, A243R counted along it
Fructose-1,6-bisphosphatase 1 (Homo sapiens, UniProt P09467, S125A), sequence (P09467 2-338 S125A limits assumed): as the sequence (P09467 2-338 R244A limits assumed) above, with S124A, A243R counted along it
Fructose-1,6-bisphosphatase 1 (Homo sapiens, UniProt P09467, R255A), sequence (P09467 2-338 R255A limits assumed): as the sequence (P09467 2-338 R244A limits assumed) above, with A243R, R254A counted along it
Fructose-1,6-bisphosphatase 1 (Homo sapiens, UniProt P09467, N126A), sequence (P09467 2-338 N126A limits assumed): as the sequence (P09467 2-338 R244A limits assumed) above, with N125A, A243R counted along it
Fructose-1,6-bisphosphatase 1 (Homo sapiens, UniProt P09467, C117S), sequence (P09467 2-338 C117S limits assumed): as the sequence (P09467 2-338 R244A limits assumed) above, with C116S, A243R counted along it

SMILES | Ratio IC50 (Homo sapiens [1]) | IC50 [2] [nM] | IC50 [3] [nM] | IC50 [4] [nM] | Ratio IC50 (Homo sapiens [5]) | IC50 [6] [nM] | IC50 [7] [nM] | IC50 [8] [nM] | IC50 [9] [nM] | IC50 [10] [nM] | Ratio IC50 (Homo sapiens [11]) | Ratio IC50 (Homo sapiens [12]) | IC50 [13] [nM] | IC50 [14] [nM] | Ratio IC50 (Homo sapiens [15]) | IC50 [16] [nM] | IC50 [17] [nM] | IC50 [18] [nM] | Ratio IC50 (Homo sapiens [19]) | Ratio IC50 (Homo sapiens [20]) | also measured
CCOC(=O)C(C)(C)Oc1ccc(F)c(/C=C/[N+](=O)[O-])c1 | 1.5 | > 500000 | 17000 | 1300 | 1 | 12000 | 970 | 610 | 2900 | > 300000 | 1.6 | 20 | 960 | 3600 | 5.9 | 660 | 640 | 24000 | 492 | 28 | Ratio IC50 (Homo sapiens [21]): 4.8; Ratio IC50 (Homo sapiens [22]): 1.6; Ratio IC50 (Homo sapiens [23]): 1; Ratio IC50 (Homo sapiens [24]): 39
O=[N+]([O-])/C=C/c1cccc(F)c1 | 7.2 | > 350000 | 2200 | 2300 | 3.8 | 8400 | 920 | 320 | 19000 | > 200000 | 2.8 | 26 | 1100 | 890 | 2.8 | 1200 | 620 | 12000 | > 625 | 6.9 | Ratio IC50 (Homo sapiens [21]): 19; Ratio IC50 (Homo sapiens [22]): 3.4; Ratio IC50 (Homo sapiens [23]): 1.9; Ratio IC50 (Homo sapiens [24]): 37.8
N#Cc1ccc(/C=C/[N+](=O)[O-])cc1 | 1.7 | > 350000 | 680 | 610 | 1.4 | 3600 | 440 | 360 | 1500 | > 200000 | 1.2 | 10 | 330 | 430 | 1.2 | 490 | 340 | 1400 | > 556 | 1.9 | Ratio IC50 (Homo sapiens [21]): 4.2; Ratio IC50 (Homo sapiens [22]): 0.94; Ratio IC50 (Homo sapiens [23]): 0.97; Ratio IC50 (Homo sapiens [24]): 3.8
